Each structure is given as a SMILES string.

Results on six compounds are retold here after ChEMBL document CHEMBL4368899, “Novel carbohydrate modified berberine derivatives: synthesis and in vitro anti-diabetic investigation” (Medchemcomm, 2019).

In data set [1] the test system is HepG2. Nature of the data set: Antidiabetic activity in human HepG2 cells assessed as increase in glucose consumption at 5 ug/mL after 48 hrs by glucose oxidase method relative to berberine. In kind it is functional. A digest of the protocol:
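HepG2 cells were grown in DMEM with 10% heat-inactivated FBS and penicillin/streptomycin. They were seeded at 2×10^5 cells per well and cultured 12 h at 37 °C in 5% CO2. Cells were then exposed to 5.0 µg mL⁻¹ compound for two days. A DMSO solvent control and a blank were run. Glucose was measured by glucose oxidase. Consumption = blank-well glucose minus glucose remaining in treated wells. Means ± SD, n = 8, expressed as % increase over berberine.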

Data set [2] has as its system HepG2. Nature of the data set: Cytotoxicity against human HepG2 cells after 12 hrs by CCK-8 assay. As to conditions: for IC50: Homo sapiens, HepG2, 12 h; for Activity: human, hepg2, 12 h. In kind it is cell-based. A digest of the protocol: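 Cells were cultured in DMEM/10% heat-inactivated FBS with penicillin/streptomycin at 37 °C, 5% CO2, and harvested with trypsin at 80–90% confluence. They were plated at 1×10^5 cells per mL, and medium was refreshed after 12 h. Cells were treated 12 h with 0.2–625 µg mL⁻¹ compound dissolved in 0.5% DMSO–water. CCK-8 was added for 4 h, then A570 read, correcting for compound colour. IC50 is relative to untreated cells as 100%. n = 3.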
On the technique in general: Tetrazolium dyes change colour on reduction, which living cells bring about.

The nature of data set [3]: Stability of compound in acetonitrile/water at 1:1 ratio at pH 1.5 assessed as compound degradation after 5 hrs by HPLC analysis. The format is physicochemical. As to conditions: acetonitrile/water 1:1, pH 1.5; read-out: Drug degradation. The method, boiled down:
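Remaining compound after 5 h was quantified by HPLC on a C8 column (250 × 4.6 mm, 5 µm). Elution used 50% acetonitrile in 0.05 mol L⁻¹ aqueous KH2PO4 at 1 mL min⁻¹, with detection at 320 nm.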

Data set [4] can be described thus: Aqueous solubility of compound. The format is physicochemical. As to conditions: water.

In general, IC50 refers to the concentration that inhibits the measured activity by half. Low readings indicate greater potency in that assay, high ones weaker potency in that assay. In general, solubility refers to the concentration that dissolves in the medium under given conditions. Lower therefore signals a poorly soluble substance. On to `COc1ccc2cc3[n+](cc2c1OCc1cn([C@H]2O[C@H](CO)[C@@H](O)[C@H](O)[C@@H]2O)nn1)CCc1cc2c(cc1-3)OCO2.[Cl-]`, for which the Activity in the data set on HepG2 [1] is 10.81%; in the data set with HepG2 [2] it was “Dose-dependent effect”. This compound also came in with an IC50 in the data set with HepG2 [2] of 72.2 µg/mL. In data set [3], the degraded at 5 h was determined as 0.3%. For the same compound, in data set [4], the solubility came out at 9000 µg/mL.
With `COc1ccc2cc3[n+](cc2c1OCc1cn([C@@H]2O[C@H](CO)[C@@H](O)[C@H]2O)nn1)CCc1cc2c(cc1-3)OCO2.[Cl-]`, the values for the Activity with HepG2 [1] and with HepG2 [2] were 14.83% and “Dose-dependent effect”, respectively. The compound also gave a concentration for half-maximal inhibition (IC50) in the data set with HepG2 [2] of 44 µg/mL.
In the same order, the values of `COc1ccc2cc3[n+](cc2c1OCc1cn([C@@H]2O[C@H](CO)[C@@H](O)[C@H](O)[C@H]2O)nn1)CCc1cc2c(cc1-3)OCO2.[Cl-]` are 2.23%, “Dose-dependent effect” and 62.9 µg/mL.
In the same order, the values of `COc1ccc2cc3[n+](cc2c1OCc1cn([C@@H]2O[C@@H](C)[C@H](O)[C@@H](O)[C@H]2O)nn1)CCc1cc2c(cc1-3)OCO2.[Cl-]` are -3.6%, “Dose-dependent effect” and 49.3 µg/mL.
Take `COc1ccc2cc3[n+](cc2c1OCc1cn([C@@H]2O[C@H](CO)[C@H](O)[C@H](O)[C@H]2O)nn1)CCc1cc2c(cc1-3)OCO2.[Cl-]`: in the data set with HepG2 [1], the Activity was 0.21%. In the data set on HepG2 [2], it took 59.3 µg/mL to reach half-maximal inhibition (IC50) and the Activity entry is “Dose-dependent effect”.
In turn, `COc1ccc2cc3[n+](cc2c1OC)CCc1cc2c(cc1-3)OCO2.[Cl-]` [BERBERINE CHLORIDE] gave an IC50 in the data set on HepG2 [2] of 53.9 µg/mL. Moreover, in data set [3], the degraded at 5 h stood at 1.8%. In data set [4], this compound displayed a solubility of 1750 µg/mL.
